# Screening results (PubChem)
# KCNK3 block: human KCNK3 channel inhibitors, primary screen, CHO cells, FluxOR thallium flux, B-score | AID 602410, 2012 | actives 0.84% (n = 340,000) | B-score at 10 µM | FluxOR fluorescence; active compounds read low | Potassium channel subfamily K member 3 (Homo sapiens), O14649;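 active = B-score under library mean minus 4 SD, starting fluorescence ratio at most library mean plus 5 SD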;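 also: more negative B-score means stronger inhibition of thallium flux through KCNK3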
# KCNQ1 pot: potentiators or activators of KCNQ1 channel, primary screen, cell-based, thallium flux, high-throughput. Potassium voltage-gated channel subfamily KQT member 1 (Homo sapiens), P51787. CHO-K1 KCNQ1, thallium flux FluxOR fluorescence; active compounds read high. B-score at 10 µM. actives 0.35% (n = 310,000);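 active = fluorescence ratio B-score, a plate-corrected score, at least three library SD, with initial intensity B-score within 5 SD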
#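 Assay system: CHO-K1 cells stably expressing KCNQ1. Medium: assay buffer for compound exposure, DMSO matched across wells. Timing: 37 °C overnight plating, 90-min dark dye load, 20-min compound pretreatment. Signal: kinetic FluxOR fluorescence, 10 s baseline plus 110 s post-stimulus.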
# hERG protect: hERG rescue from dofetilide block, primary screen, cell-based, CHO-hERG, FluxOR thallium flux, dofetilide IC70; dofetilide IC70 present; actives 0.51% (n = 310,000); activation (rescue from dofetilide block), less the hit threshold, % at 10 µM; AID 1511, 2009;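 active = activation above the mean of controls blocked by dofetilide plus 5 SD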;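 also: thallium influx through hERG after potassium depolarization seen as dye fluorescence rise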
# KCNQ1 block: inhibitors of human KCNQ1 channel, primary screen, cell-based, thallium flux, high-throughput; Potassium voltage-gated channel subfamily KQT member 1 (Homo sapiens), P51787; CHO-K1 KCNQ1, FluxOR thallium flux fluorescence; active compounds read high; B-score at 10 µM; actives 1.3% (n = 310,000); AID 2642, 2010;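 active = compounds whose thallium flux B-score, printed positive for inhibition, exceeds three library SD while starting fluorescence stays within three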;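 also: channel opened by potassium depolarization with thallium stimulus after 20 min compound exposure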
# KCNK9 inh: KCNK9 potassium channel inhibitors, primary screen, HEK293 cells, thallium flux | B-score at 10 µM | AID 488922, 2010 | FluxOR thallium flux fluorescence; active compounds read low | actives 1.2% (n = 310,000) | Potassium channel subfamily K member 9 (Homo sapiens), Q9NPC2;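 active = ratio B-score over 3 SD below the library mean, with starting fluorescence within 5 SD of its mean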;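 also: negative B-score means less thallium flux so channel inhibition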
# Target sequence (Q9NPC2 whole entry, looked up): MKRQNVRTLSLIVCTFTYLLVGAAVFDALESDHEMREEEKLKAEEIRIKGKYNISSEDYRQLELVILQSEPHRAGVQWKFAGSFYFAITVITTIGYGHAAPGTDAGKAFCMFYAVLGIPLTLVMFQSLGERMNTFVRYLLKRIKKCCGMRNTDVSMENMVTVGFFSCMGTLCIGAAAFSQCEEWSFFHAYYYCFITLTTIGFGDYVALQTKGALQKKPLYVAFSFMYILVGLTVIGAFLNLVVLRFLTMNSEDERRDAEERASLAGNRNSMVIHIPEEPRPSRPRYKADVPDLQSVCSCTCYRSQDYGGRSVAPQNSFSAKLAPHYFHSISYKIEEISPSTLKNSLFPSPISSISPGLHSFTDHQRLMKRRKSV
# KCC2 mod: KCC2 cotransporter modulators, thallium flux, primary screen, cell-based, HEK293 KCC2, FluoZin-2 fluorescence, MLSMR; KCC2 cells, thallium flux FluoZin-2 fluorescence; AID 1456, 2008; Solute carrier family 12 member 5 (Homo sapiens), Q9H2X9; actives 2.2% (n = 190,000); B-score of Tl+ flux slope (higher = more flux/activation; lower = inhibition) at 10 µM;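 active = thallium flux slope and its plate-corrected score both differing from the plate sample mean at a set confidence after two filtering rounds, in either direction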;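 also: slope of fluorescence scaled to starting intensity during 10 to 20 s after thallium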
# KCNK9 block conf: KCNK9 potassium channel inhibitors, confirmation, HEK293 cells, thallium flux, duplicate | shares compounds with KCNK9 inh | FluxOR thallium flux fluorescence | inhibition, % at 10 µM | actives 43% (n = 4,900) | AID 492992, 2010;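 active = thallium signal inhibited by more than 5 SD of the compound-free buffer control wells, on both duplicate plates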;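 also: 0% = assay buffer control wells without compound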
# Kir2-1 spec: mouse Kir2.1 channel inhibition, confirmation, selectivity assay for KCNK9 modulator project, cell-based, HEK293, thallium flux | shares compounds with KCNK9 inh | Kir2.1 cells, FluxOR thallium flux fluorescence | inhibition, % at 10 µM | actives 4% (n = 4,900) | AID 492993, 2010;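 active = thallium signal drop more than 5 SD beyond the mean of the no-compound control wells, seen in both duplicate plates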;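 also: signal is fluorescence rise after thallium addition divided by baseline fluorescence; plate controls were assay buffer only for no effect and full block by chlorpromazine control for full effect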
# HEK293 Tl ctr: thallium flux in non-induced HEK293 cells, confirmation, counter-screen for KCNK9 inhibitor project, cell-based, second counter screen, non-induced KCNK9-HEK293. AID 492997, 2010. inhibition, % at 10 µM. shares compounds with KCNK9 inh. FluxOR thallium flux. actives 40% (n = 4,900);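 active = thallium signal drop beyond 5 SD of the untreated control mean, on both duplicate plates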;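 also: plate controls were buffer only IC0 wells for no effect and SID17386958 at its maximal inhibitory level for full effect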
# Starred values were filed as active, the others as inactive; i = inactive; · = no result given. A selection: hits, their analogues and other compounds. The true share with any hit is near 4.1%.
SMILES,KCNK3 block,KCNQ1 pot,hERG protect,KCNQ1 block,KCNK9 inh,KCC2 mod,KCNK9 block conf,Kir2-1 spec,HEK293 Tl ctr
COc1ccccc1OCc1nc(C#N)c(N2CC(C)CC(C)C2)o1 (stereo not drawn),i,i,-6,i,i,-3.2,i,i,i
CN(C)CC/C=C1\c2cc(Cl)ccc2Sc2cc(F)c(F)cc21,i,i,-19,i,i,·,i,34%*,i
Cc1cccc([C@@H]2[C@@H]3C(=O)N(Cc4ccccc4)C(=O)[C@@H]3[C@]3(Cc4ccc(Cl)cc4)C(=O)N(c4ccc(Br)cc4)C(=O)N23)c1,i,i,-6,i,i,·,·,·,·
Clc1ccc(-c2nnsc2SCc2ccccc2)cc1,i,i,-8,i,-11*,·,i,i,44%*
Cc1cc2c(cc1S(=O)(=O)N1CCN(c3cccc(C)c3C)CC1)OCCN2C,i,i,-8,i,i,·,i,i,i
O=C(O)CC(NC(=O)C(c1ccccc1)c1ccccc1)c1ccc(F)cc1 (stereo not drawn),i,i,-1,i,i,1.1,·,·,·
COc1ccc(-n2c(Cc3cccn3C)nnc2SCC(=O)Nc2cccc(Cl)c2)cc1,i,i,-3,i,i,-1.5,i,i,i
CN(C)c1ccc(N=c2sc3ccccc3n2C)cc1,i,i,-1,i,i,-0.16,i,i,i
CCC(c1nnnn1Cc1ccco1)N1CCN(c2cc(Cl)ccc2C)CC1 (stereo not drawn),i,i,-6,i,-11*,-0.11,54%*,i,42%*
CC(C)(C)[C@H]1CCC(=O)N([C@H](CSc2ccc(Br)cc2)Cc2ccccc2)CC1,i,·,·,·,·,·,·,·,·
O=C(OCCN(C1=NS(=O)(=O)c2ccccc21)c1ccccc1Cl)c1ccc(Cl)cc1,i,i,-10,i,-8.1*,0.2,30%*,i,30%*
CCOC(=O)c1ccc(NC(=O)c2ccco2)cc1,i,i,-12,i,i,·,·,·,·
O=C(CC1C=Cc2ccccc2N1C(=O)c1ccccc1)c1ccccc1 (stereo not drawn),i,i,-7,i,-13*,-1.9,30%*,i,i
COc1ccc(OC(C)C(=O)N(C)Cc2nc(-c3cccc(C)c3)no2)cc1 (stereo not drawn),i,i,-12,i,i,·,i,i,i
Cc1cccc(CN2C(=O)CSc3ccc(C(=O)NC4CC4)cc32)c1,i,i,-8,i,i,·,·,·,·
CN1CCN(C(=O)c2cc3ccccc3cc2O)CC1,i,·,·,·,·,·,·,·,·
O=C(CSc1ccc(S(=O)(=O)N2CCOCC2)cn1)Nc1ccc(F)c(F)c1,i,·,·,·,·,·,·,·,·
Cc1cccc(-c2ncc(CN3CCN(CC(C)C)C(CCO)C3)cn2)c1 (stereo not drawn),i,i,-16,i,i,-0.064,i,i,i
Cc1cc(NC(=O)COc2coc(CN3CCN(c4ccc(F)cc4)CC3)cc2=O)no1,i,i,-11,i,i,·,·,·,·
